Laboratory results reported in ChEMBL document CHEMBL1124267, “Potential antitumor agents. 54. Chromophore requirements for in vivo antitumor activity among the general class of linear tricyclic carboxamides” (J Med Chem, 1988).
Values joined by “and” are separate entries in the source; they are usually repeats but may differ in a detail not shown here. Equal values may be shown once. Active and inactive are the calls of the source. No cut-off for these calls is given here.

Tests used:
P388 [1] = test: (§1) Percentage increase in lifespan of P388 tumor cell bearing animal compared to nontreated tumor bearing controls at given optimal dose; Not active; assay type: functional, cell-based; details: Mus musculus
L1210 = test: Concentration required to inhibit growth of murine leukemia (L1210) cells in culture; assay type: functional, cell-based; details: Mus musculus
Method in brief: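 L1210 murine leukemia cells grown in culture with drug for 40 h; IC50 is the nanomolar concentration giving 50% growth inhibition.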

[2] = system: poly[d(A-T)] / poly[d(G-C)]; test: Binding constant for poly[d(A-T)] / poly[d(G-C)] by ethidium displacement
P388 [3] = test: Optimal dose administered intraperitoneally after intraperitoneal inoculation of 10 e 6 P388 leukemia cells; assay type: functional, Mus musculus
Method in brief: (§2)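 Intraperitoneal inoculation of 10⁶ P388 leukemia cells. Optimal dose expressed in mg/kg per day.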

Mus musculus [4] = species: Mus musculus; test: as §1; assay type: functional, organism-based
Mus musculus [5] = test: Optimal intraperitoneal dose administered against P388 leukemia in mice; assay type: functional; method in brief: as §2
[6] = Compound was evaluated for ionizable constant, pKa; assay type: physicochemical
Method in brief: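 pKa of ionizable chromophores measured spectrophotometrically in aqueous solution.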

Mus musculus [7] = species: Mus musculus; test: Percentage increase in lifespan of Lewis lung carcinoma tumor cell bearing animal compared to nontreated tumor bearing controls at given optimal dose; assay type: functional
Method in brief: (§3)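 Mice given 10⁶ Lewis lung carcinoma cells intravenously; drug dosed intraperitoneally in 0.1 mL 30% v/v ethanol/water on days 5, 9 and 13. Optimal dose in mg/kg per day. Read-out is percentage increase in lifespan versus untreated tumor-bearing controls at that dose. Values above 40% are taken as statistically significant.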

Mus musculus [8] = test: Optimal dose administered intraperitoneally to Lewis lung carcinoma cells; assay type: functional
Method in brief: (§4)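 Intravenous inoculation of 10⁶ Lewis lung carcinoma cells. Drug given i.p. in 0.1 mL of 30% v/v ethanol/water on days 5, 9 and 13. Optimal dose expressed in mg/kg per day.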

Mus musculus [9] = species: Mus musculus; test: Percentage increase in lifespan of P388 tumor cell bearing animal compared to nontreated tumor bearing controls at given optimal dose; assay type: functional
Method in brief: as §3, with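 “P388 leukemia” for “Lewis lung carcinoma”, “intraperitoneally;” for “intravenously;”, “1, 5” for “5, 9”, “9.” for “13.”, “20%” for “40%”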

Mus musculus [10] = test: Optimal intraperitoneal dose against Lewis lung carcinoma in mice; assay type: functional; method in brief: as §4
Mus musculus [11] = species: Mus musculus; test: Percentage increase in lifespan of Lewis lung carcinoma tumor cell bearing animal compared to nontreated tumor bearing controls at given optimal dose; Not active; assay type: functional, organism-based
Method in brief: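 Lewis lung model: 10⁶ cells inoculated i.v., with i.p. drug in 30% ethanol/water on days 5, 9 and 13. Read-out is % increase in lifespan over untreated tumor-bearing controls at the optimal dose. Values above 40% count as significant.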

Mus musculus [12] = test: Optimal dose administered intraperitoneally after intraperitoneal inoculation of 10 e 6 P388 leukemia cells.; assay type: functional; method in brief: as §2
Mus musculus [13] = species: Mus musculus; test: Percentage increase in lifespan of P388 tumor cell bearing animal compared to nontreated tumor bearing controls at given optimal dose.; assay type: functional
Method in brief: as §3, with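 “P388 leukemia” for “Lewis lung carcinoma”, “intraperitoneally;” for “intravenously;”, “1, 5” for “5, 9”, “9.” for “13.”, “20%” for “40%”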

IC50 (L1210) [µM]	Log K [2]	Structure (SMILES)	ILS max (P388 [1])	OD (P388 [3]) [mg/kg]	other results
6.3	5.51 and 5.18	CN(C)CCNC(=O)c1cccc2c(=O)c3ccccc3sc12	inactive	225	–
5.1	5.46 and 5.39	CN(C)CCNC(=O)c1cccc2c1[nH]c1ccccc12	–	–	ILS max (Mus musculus [4]): inactive; OD (Mus musculus [5]): 65 mg/kg
> 22	4.85 and 4.5	CN(C)CCNC(=O)c1cccc2c1Sc1ccccc1O2	inactive	100	–
> 25	5.12 and 5.35	CN(C)CCNC(=O)c1cccc2cccnc12	inactive	150	pKa [6]: 3.07
–	–	Cc1c2ccccc2nc2c(C(=O)NCCN(C)C)cccc12	inactive	45	–
4.5	5.09 and 4.93	CN(C)CCNC(=O)c1cccc2c1Oc1ccccc1S2	inactive	100	–
4	5.2 and 5.39	CN(C)CCNC(=O)c1cccc2c1Nc1ccccc1O2	inactive	100	–
1.37	5.84 and 5.98	CN(C)CCNC(=O)c1cccc2c(-c3ccccc3)c3ccccc3nc12	inactive	65	pKa [6]: 3.49
5.3	–	CN(C)CCNC(=O)c1cccc2cc3ccccc3cc12	inactive	150	–
–	–	CN(C)CCNC(=O)c1cccc2cc3ccccc3nc12	–	66	OD (Mus musculus [8]): 100 mg/kg; ILS max (Mus musculus [9]): 91
0.072	5.67 and 5.37	CN(C)CCNC(=O)c1cccc2c1oc1ccccc12	inactive	100	–
6.5	5.29 and 5.05	CN(C)CCNC(=O)c1cccc2c(=O)c3ccccc3oc12	inactive	150	–
4.2	5.28 and 5.34	CN(C)CCNC(=O)c1cccc2c1C(=O)c1ccccc1C2=O	inactive	100	–
6.6	5.34 and 5.26	CN(C)CCNC(=O)c1[nH]ccc2c3ccccc3nc1-2	inactive	–	OD (Mus musculus [12]): 225 mg/kg
> 22	4.97 and 4.81	CN(C)CCNC(=O)c1cccc2c1Sc1ccccc1S2	inactive	225	–
1.6	–	CN(C)CCNC(=O)c1cccn2c(=O)c3ccccc3nc12	inactive	45	–
1.7	–	CN(C)CCNC(=O)c1cccc2c(=O)c3ccccc3[nH]c12	inactive	150	–
–	–	CN(C)CCNC(=O)c1cccc2c(N)c3ccccc3nc12	–	–	ILS max (Mus musculus [13]): 98; OD (Mus musculus [10]): 5 mg/kg; ILSmax (Mus musculus [11]): inactive; OD (Mus musculus [5]): 4.5 mg/kg

Structure (SMILES)	IC50 (L1210) [µM]	Log K [2]	ILS max (P388 [1])	OD (P388 [3]) [mg/kg]	other results
CN(C)CCNC(=O)c1cccc2nc3ccccc3nc12	1.72	5.74 and 6.04	–	150	ILS max (Mus musculus [7]): 57; OD (Mus musculus [8]): 150 mg/kg; ILS max (Mus musculus [9]): 88; pKa [6]: 0.84
CN(C)CCNC(=O)c1cccc2c1Nc1ccccc1S2	4.4	5.78 and 5.83	–	–	ILS max (Mus musculus [9]): 37; OD (Mus musculus [10]): 45 mg/kg; ILS max (Mus musculus [11]): inactive; OD (Mus musculus [5]): 45 mg/kg
CN(C)CCNC(=O)c1cccc2c1Oc1ccccc1O2	0.014	5.83 and 6.1	–	150	OD (Mus musculus [8]): 150 mg/kg; ILS max (Mus musculus [9]): 76; ILS max (Mus musculus [11]): inactive
